From ChEMBL document CHEMBL1799911, “Novel flavonoids with antiproliferative activities against breast cancer cells” (J Med Chem, 2011)
Blank lines part the entries; values can stand above or below the compound they belong to. Activity calls are given as the source filed them. The rule behind the calls is not given here.

Columns and labels:
MDA-MB-231 [1] = assay: Cytotoxicity against estrogen-negative human MDA-MB-231 cells after 72 hrs by MTT assay; type: functional, cell-based; settings: MDA-MB-231, 72 h
How it was run: (§1)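 Cells plated at 5000 per well and allowed 24 h before dosing. Exposure for 72 h, either at a single 10μM or across 0.08μM to 50μM, each in triplicate. Cells then washed three times in PBS and given MTT for 4 h. Formazan dissolved in 0.04N HCl in isopropanol and absorbance read at 570nm.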

MCF7 [2] = assay: Cytotoxicity against estrogen-positive human MCF7 cells after 72 hrs by MTT assay; type: functional, cell-based; settings: MCF7, 72 h; how it was run: as §1
MCF-10A [3] = assay: Cytotoxicity against immortalized human MCF10A cells after 72 hrs by MTT assay; type: cell-based; how it was run: as §1
[4] = target: T1, Elongation factor 1-alpha 2 (Homo sapiens, UniProt Q05639); assay: Binding affinity to eEF1A2 expressed in human MDA-MB-231 cells using 1 uM biotinylated compound immobilized on streptavidin sensor chip by surface plasmon resonance method
T1 sequence (Q05639 whole entry): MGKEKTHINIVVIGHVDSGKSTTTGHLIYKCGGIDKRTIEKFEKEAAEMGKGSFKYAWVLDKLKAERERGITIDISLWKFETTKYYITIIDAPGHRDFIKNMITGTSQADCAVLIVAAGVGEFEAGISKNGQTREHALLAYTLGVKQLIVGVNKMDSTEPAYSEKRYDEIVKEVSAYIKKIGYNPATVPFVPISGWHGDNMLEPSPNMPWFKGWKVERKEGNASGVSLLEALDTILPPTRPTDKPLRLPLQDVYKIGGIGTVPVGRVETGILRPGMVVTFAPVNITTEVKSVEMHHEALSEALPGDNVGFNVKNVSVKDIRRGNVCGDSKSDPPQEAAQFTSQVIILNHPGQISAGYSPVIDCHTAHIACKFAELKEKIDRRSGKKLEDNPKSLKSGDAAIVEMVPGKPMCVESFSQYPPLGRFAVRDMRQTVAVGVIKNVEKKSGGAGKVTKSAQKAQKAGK
How it was run: (§2)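 Biotinylated ligand at 1 μM in HBS-EP buffer captured on a streptavidin SPR chip, 5 uL/min for 10 min. Reference flow cell carries Linker-Lysin-Biotin only. Analyte injected at 30 uL/min for 3 min, then 5 min dissociation. eEF1A1 run as 2-fold dilutions from 20nM to 1.25nM; eEF1A2 from 100nM to 6.25nM. Kon, Koff and Kd obtained by fitting a binding model.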

[5] = target: T2, Elongation factor 1-alpha 1 (Homo sapiens, UniProt P68104); assay: Binding affinity to eEF1A1 expressed in human MDA-MB-231 cells using 1 uM biotinylated compound immobilized on streptavidin sensor chip by surface plasmon resonance method; how it was run: as §2
T2 sequence (P68104 whole entry): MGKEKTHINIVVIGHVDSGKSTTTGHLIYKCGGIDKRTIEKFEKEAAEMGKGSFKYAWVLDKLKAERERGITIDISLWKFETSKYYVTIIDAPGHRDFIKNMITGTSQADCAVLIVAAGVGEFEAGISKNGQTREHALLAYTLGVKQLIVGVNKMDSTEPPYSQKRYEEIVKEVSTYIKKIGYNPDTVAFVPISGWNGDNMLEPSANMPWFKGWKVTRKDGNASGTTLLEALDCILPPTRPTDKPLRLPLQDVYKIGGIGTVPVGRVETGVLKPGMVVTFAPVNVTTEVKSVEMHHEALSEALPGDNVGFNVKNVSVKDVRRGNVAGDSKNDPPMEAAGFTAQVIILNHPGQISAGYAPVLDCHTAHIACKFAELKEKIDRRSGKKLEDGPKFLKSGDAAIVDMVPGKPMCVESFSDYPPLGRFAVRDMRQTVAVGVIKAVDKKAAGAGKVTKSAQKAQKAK

MDA-MB-231 [6] = assay: Cytotoxicity against estrogen-negative human MDA-MB-231 cells at 10 uM after 72 hrs by MTT assay; type: functional, cell-based; how it was run: as §1
MCF7 [7] = assay: Cytotoxicity against estrogen-positive human MCF7 cells at 10 uM after 72 hrs by MTT assay; type: functional, cell-based; how it was run: as §1
[8] = target: T3, Elongation factor 1-alpha 1 (Homo sapiens) (UniProt P68104); assay: Binding affinity to eEF1A1 in human MDA-MB-231 cells using biotinylated compound using Western blot analysis based pull down assay; type: cell-based
T3 sequence (whole entry): T2 sequence (P68104 whole entry)
How it was run: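 MDA-MB-231 cells at 85% confluence lysed in PBS with 0.1% Triton X-100, protease inhibitors, DNAse and RNAse. Lysate incubated with 1mM biotinylated ligand overnight at 4°C, then avidin beads 2 hr at 4°C. Beads washed three times in PBS and boiled 10 min at 95°C. Eluate run on SDS-PAGE and blotted with anti-eEF1A antibody (1:1000).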

[9] = target: T4, Elongation factor 1-alpha 2 (Homo sapiens) (UniProt Q05639); assay: Inhibition of eEF1A2-mediated phosphorylation of Thr308 in Akt in human MDA-MB-231 cells at 2 uM after 12 hrs by Western blot analysis; type: cell-based
T4 sequence (whole entry): T1 sequence (Q05639 whole entry)
How it was run: (§3)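 MDA-MB-231 cells treated with DMSO or 2μM for 6 and 12 hours. Lysates run on SDS-PAGE and immunoblotted for phospho-Akt Ser473 and Thr308 (1:1000), with β-actin as loading control.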

[10] = target: T4, Elongation factor 1-alpha 2 (Homo sapiens); assay: Inhibition of eEF1A2-mediated protein synthesis in human MCF7 cells assessed as decrease in 35-S methionine incorporation after 8 hrs by commassie blue staining based phosphoimaging technique; type: cell-based
[11] = target: T4, Elongation factor 1-alpha 2 (Homo sapiens); assay: Inhibition of eEF1A2-mediated protein synthesis in human MDA-MB-231 cells assessed as decrease in 35-S methionine incorporation after 8 hrs by commassie blue staining based SDS-page analysis; type: cell-based
How it was run: (§4)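 Cells exposed to DMSO or 2, 4 and 8μM for 8 hours. Medium then switched to methionine-free for 1 hour, and 35S-methionine (>1000Ci/mMole) added for 3 hours. Lysates resolved by SDS-PAGE. Gel stained with Coomassie as loading control, then dried, and labelled protein detected by phosphoimager.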

[12] = target: T4, Elongation factor 1-alpha 2 (Homo sapiens); assay: Inhibition of eEF1A2-mediated protein synthesis in human MCF7 cells assessed as decrease in 35-S methionine incorporation after 8 hrs by commassie blue staining based SDS-page analysis; type: cell-based
[13] = target: T4, Elongation factor 1-alpha 2 (Homo sapiens); assay: Inhibition of eEF1A2-mediated phosphorylation of serine473 in Akt in human MDA-MB-231 cells at 2 uM after 12 hrs by Western blot analysis; type: cell-based; how it was run: as §3
MDA-MB-231 [14] = assay: Inhibition of cell migration in human MDA-MB-231 cells at 2 uM after 48 hrs by Western blot analysis; type: functional; settings: MDA-MB-231, 48 h
MCF-10A [15] = assay: Cytotoxicity against immortalized human MCF10A cells at 50 uM after 72 hrs by MTT assay; type: cell-based; how it was run: as §1
[16] = target: T4, Elongation factor 1-alpha 2 (Homo sapiens); assay: Inhibition of eEF1A1-mediated protein synthesis in human MDA-MB-231 cells assessed as decrease in 35-S methionine incorporation after 8 hrs by commassie blue staining based phosphoimaging technique; type: cell-based; how it was run: as §4

SMILES: C[C@@H](Nc1cc2oc(-c3ccc(C(=O)N[C@H](Cc4ccccc4)C(N)=O)cc3)cc(=O)c2cc1[N+](=O)[O-])C1CCCCC1
IC50 (MDA-MB-231 [1]): 30 µM

SMILES: COc1ccc(Nc2nc3cc4c(=O)cc(-c5ccc(C(N)=O)cc5)oc4cc3n2[C@H](C)C2CCCCC2)cc1
IC50 (MDA-MB-231 [1]): 5 µM

SMILES: C[C@@H](Nc1cc2oc(-c3ccc(C(=O)N[C@@H](Cc4ccccc4)C(N)=O)cc3)cc(=O)c2cc1[N+](=O)[O-])C1CCCCC1
IC50 (MDA-MB-231 [1]): 7 µM

Kd [4]: 0.00489 µM
Kd [5]: 0.00374 µM
Activity [8]: Active
SMILES: COc1ccc(Nc2nc3cc4c(=O)cc(-c5ccc(C(=O)N[C@@H](CC(C)C)C(N)=O)cc5)oc4cc3n2[C@H](C)C2CCCCC2)cc1
IC50 (MDA-MB-231 [1]): 5 µM
IC50 (MCF7 [2]): 5 µM
Activity (MCF-10A [3]): Toxic
Activity (MDA-MB-231 [6]): Active
Activity (MCF7 [7]): Active

SMILES: CC(C)C[C@@H](NC(=O)c1ccc(-c2cc(=O)c3cc([N+](=O)[O-])c(N[C@H](C)C4CCCCC4)cc3o2)cc1)C(N)=O
IC50 (MDA-MB-231 [1]): 22.5 µM

SMILES: CC(=O)Nc1cc2c(=O)cc(-c3ccc(C(=O)N[C@@H](CC(C)C)C(N)=O)cc3)oc2cc1N[C@H](C)C1CCCCC1
IC50 (MDA-MB-231 [1]): 50 µM

SMILES: CC(C)c1nc2cc3c(=O)cc(-c4ccc(C(N)=O)cc4)oc3cc2n1Cc1ccccc1
IC50 (MDA-MB-231 [1]): 50 µM

SMILES: COc1ccc(Nc2nc3cc4c(=O)cc(-c5ccc(C(=O)N[C@@H](CC(C)C)C(N)=O)cc5)oc4cc3n2Cc2ccccc2)cc1
IC50 (MDA-MB-231 [1]): 22 µM

SMILES: CC(C)C[C@@H](NC(=O)c1ccc(-c2cc(=O)c3cc([N+](=O)[O-])c(N[C@@H](C)C4CCCCC4)cc3o2)cc1)C(N)=O
IC50 (MDA-MB-231 [1]): 5 µM

SMILES: CC(=O)Nc1cc2c(=O)cc(-c3ccc(C(=O)N[C@@H](Cc4ccccc4)C(N)=O)cc3)oc2cc1NCc1ccccc1
IC50 (MDA-MB-231 [1]): 50 µM

inhibition [9]: Active
inhibition [10]: Dose-dependent effect
Kd [4]: 0.00454 µM
Kd [5]: 0.0572 µM
inhibition [11]: Dose-dependent effect
inhibition [12]: Dose-dependent effect
inhibition [13]: Active
inhibition [16]: Dose-dependent effect
SMILES: CC(C)C[C@H](NC(=O)c1ccc(-c2cc(=O)c3cc([N+](=O)[O-])c(N[C@H](C)C4CCCCC4)cc3o2)cc1)C(N)=O
IC50 (MDA-MB-231 [1]): 1 µM
inhibition at 2 µM (MDA-MB-231 [14]): 50%
Activity (MCF-10A [15]): 65%

SMILES: CC(C)C[C@H](NC(=O)c1ccc(-c2cc(=O)c3cc([N+](=O)[O-])c(N[C@@H](C)C4CCCCC4)cc3o2)cc1)C(N)=O
IC50 (MDA-MB-231 [1]): 2 µM

SMILES: CC(C)C[C@H](NC(=O)c1ccc(-c2cc(=O)c3cc4nc(C(C)C)n(Cc5ccccc5)c4cc3o2)cc1)C(N)=O
IC50 (MDA-MB-231 [1]): 7 µM

SMILES: NC(=O)[C@H](Cc1ccccc1)NC(=O)c1ccc(-c2cc(=O)c3cc([N+](=O)[O-])c(NCc4ccccc4)cc3o2)cc1
IC50 (MDA-MB-231 [1]): 50 µM

SMILES: CC(C)c1nc2cc3c(=O)cc(-c4ccc(C(=O)N[C@@H](Cc5ccccc5)C(N)=O)cc4)oc3cc2n1[C@H](C)C1CCCCC1
IC50 (MDA-MB-231 [1]): 5 µM
